Assay [1] in a line: SK-BR-3 cell growth inhibitors, pilot screen, 24 h, human (AID 572;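 active = viability at or below 10% of carrier control in both of two separate runs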;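 also: compound exposure lasted between 18 and 24 h rather than exactly 24 h; 100% = carrier-treated control wells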). Conditions: SK-BR-3 viability, CellTiter-Glo luminescence, at 10 µM, stronger effect = lower value.
A short description of assay [2]: HUVEC growth inhibition – cell-based, human, primary screen (AID 575).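 Also: 100% = median of untreated cell wells with 0.1% DMSO on each plate.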 Conditions: HUVEC proliferation, CellTiter-Glo luminescence, 72 h; at 10 µM; stronger effect = lower value. A digest of the protocol:
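Test system – primary HUVEC, no more than 12 passages · Dosing – one dose, 10 µM final, 0.1% DMSO · Times – 72 h treatment at 37 °C · Measured by – ATP-based CellTiter-Glo luminescent read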

A short description of assay [3]: growth inhibitors of H69AR lung tumor, primary screen, human, duplicate replicates (AID 580;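 active = viability at or under a set limit in both replicates, limit being median viability minus 3 SD, cut at about 48% in these data, passing the limit was not always enough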;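 also: 100% = mean luminescence of untreated wells and 0% = no signal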). As to conditions: H69AR lung tumor cells viability, ATP luminescence, 72 h; at 10 µM; stronger effect = lower value.
The nature of assay [4]: reversal of MRP1-mediated doxorubicin resistance, pilot screen, H69AR cells, doxorubicin co-treatment (AID 601;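 active = viability loss from added drug above about 55%, and viability with drug at most 40%, in both replicates, limit read from the data, passing the limit was not always enough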). Conditions: CellTiter-Glo, 72 h, at 10 µM; for differential viability (reversal): stronger effect = higher value.
Assay [5] in a line: 384-well plate pilot, post-Golgi transport modulator project, inhibition of yeast transport mutant growth (AID 636; in the data active = inhibition above about 31%). As to conditions: absorbance 615 nm, about 18 h, stronger effect = higher value.
Assay [6] can be described thus: growth suppression of yeast trafficking mutant, preliminary HTS, modulators of trafficking downstream of Golgi apparatus project, 1536-format plate, OD 615 nm (AID 637; in the data active = inhibition above about 30%). Conditions: yeast transport mutant growth, absorbance 615 nm, 18 h; stronger effect = higher value.
Setting [7] is: H69AR cells + 2 uM doxorubicin, measured here: viability with 2 uM doxorubicin, stronger effect = lower value.
Where [8] appears, read: H69AR cells, compound alone cytotoxicity.

“And” between values parts separate entries of the source, which are not always exact repeats. Identical values can stand only once. The source made the active and inactive calls.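 The calls were made as follows, unless noted: active = viability at or below 30% in both replicate assays; inconclusive = viability at or below 30% in just one of the two assays; inactive = the rest.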

As for `C#CCN(C)Cc1ccccc1`, the viability in assay [1] was 96% (inactive); in assay [2] it was 94.3% (inactive); in assay [3] it was 93.8% (inactive); in assay [4] (setting [7]), 100%; in assay [4] (setting [8]) it was 93.8%. Further, the differential viability (reversal) in assay [4] (H69AR cells + 2 uM doxorubicin) was -6.42% (inactive). Moreover, the results for the inhibition in assay [5] and in assay [6] were 0.26% (inactive) and -1.17% (inactive), respectively.

Consider `CCCCN1C[C@H](O)[C@@H](O)[C@H](O)[C@H]1CO`, for which the viability is 123% (inactive) in assay [1]; 88.9% (inactive) in assay [2]; 96.5% (inactive) in assay [3]; 100% in assay [4] (setting [7]); 96.5% in assay [4] (setting [8]). Further, the differential viability (reversal) in assay [4] (H69AR cells + 2 uM doxorubicin) was -3.9% (inactive). The inhibition in assay [5] was 1.82% (inactive); in assay [6], 27% (inactive).

Take `Cc1ccc(N(CC2=NCCN2)c2cccc(O)c2)cc1`: the viability is 85% (inactive) and 113% (inactive) in assay [1]; 84.3% (inactive) and 64.3% (inactive) in assay [2]; 98.5% (inactive) and 92.6% (inactive) in assay [3]; 100% and 80.7% in assay [4] (setting [7]); 98.5% and 92.6% in assay [4] (setting [8]). Moreover, the differential viability (reversal) in assay [4] (H69AR cells + 2 uM doxorubicin) is -1.66% (inactive) and 11.9% (inactive). Besides, the inhibition in assay [5] is -1.43% (inactive) and 1.17% (inactive); in assay [6] it was -3.17% (inactive) and 0.5% (inactive).

For `COC(=O)c1ccccc1NC(=O)C12CCC(C)(C(=O)O1)C2(C)C` (stereo unspecified), the viability is 84% (inactive) in assay [1]; 87.6% (inactive) in assay [2]; 90.5% (inactive) in assay [3]; 76.8% in assay [4] (setting [7]); 90.5% in assay [4] (setting [8]). The differential viability (reversal) in assay [4] (H69AR cells + 2 uM doxorubicin) is 13.7% (inactive). Besides, the results for the inhibition in assay [5] and in assay [6] were -6.58% (inactive) and 0% (inactive), respectively.

With `COc1cc(C2Nc3cccc4cccc(c34)N2)cc(OC)c1O`, the viability is 92.5% (inactive) in assay [1], 57.5% (inactive) in assay [2], 70% in assay [4] (setting [7]) and 55.2% in assay [4] (setting [8]). Further, the differential viability (reversal) in assay [4] (H69AR cells + 2 uM doxorubicin) is -14.8% (inactive). The inhibition in assay [5] was -0.92% (inactive); in assay [6], -4.76% (inactive).

Take `N#Cc1cc2ccc(N3CCOCC3)cc2cc1C#N`: the viability was 85% (inactive) in assay [1], 4.27% (active) in assay [2], 76.9% in assay [4] (setting [7]) and 43.4% in assay [4] (setting [8]). Further, the differential viability (reversal) in assay [4] (H69AR cells + 2 uM doxorubicin) was -33.5% (inactive). Besides, the inhibition in assay [5] was -0.91% (inactive); in assay [6] it was -3% (inactive).

For `COc1cc([C@@H]2c3cc4c(cc3[C@H](O)[C@H]3COC(=O)[C@H]23)OCO4)cc(OC)c1OC`, the viability in assay [1] was 101% (inactive); in assay [2], 33.9% (inactive); in assay [4] (setting [7]), 63.7%; in assay [4] (setting [8]), 31.2%. Further, the differential viability (reversal) in assay [4] (H69AR cells + 2 uM doxorubicin) was -32.5% (inactive). Moreover, the inhibition is -2.99% (inactive) in assay [5] and -5.67% (inactive) in assay [6].

Turning to `COc1cc(/C=C/C(=O)CC(=O)/C=C/c2ccc(O)c(OC)c2)ccc1O`, the viability in assay [1] was 116% (inactive); in assay [2], 56.8% (inactive); in assay [4] (setting [7]), 2.06%; in assay [4] (setting [8]), 3.09%. In addition, in assay [4] (H69AR cells + 2 uM doxorubicin), the differential viability (reversal) is 1.03% (inactive). Further, the inhibition in assay [5] was -2.34% (inactive); in assay [6], 3.5% (inactive).

Turning to `COC(=O)C1=C(C)NC(C)=C(C(=O)OC)C1c1ccccc1[N+](=O)[O-]`, the viability is 91% (inactive) in assay [1], 46.7% (inactive) in assay [2], 2.41% in assay [4] (setting [7]) and 14.3% in assay [4] (setting [8]). Moreover, the differential viability (reversal) in assay [4] (H69AR cells + 2 uM doxorubicin) was 11.9% (inactive). In addition, the results for the inhibition in assay [5] and in assay [6] were 1.04% (inactive) and -2.67% (inactive), respectively.

On to `C=C1[C@@H](C)C2[C@H](Cc3ccccc3)NC(=O)[C@]23OC(=O)CC[C@H](O)CCC[C@H](C)C/C=C/[C@H]3[C@@H]1O` (stereo partly specified), for which the viability in assay [1] was 95% (inactive); in assay [2], 13.1% (active); in assay [4] (setting [7]), 48.2%; in assay [4] (setting [8]), 31.9%. In addition, the differential viability (reversal) in assay [4] (H69AR cells + 2 uM doxorubicin) is -16.3% (inactive). The inhibition in assay [5] is -0.26% (inactive); in assay [6], 0.67% (inactive).

For the molecule `O=C(Nc1ccc(-c2nc3ncccc3o2)cc1)c1ccc(Br)o1`, the viability in assay [1] was 97% (inactive); in assay [2] it was 104% (inactive); in assay [4] (setting [7]) it was 53.2%; in assay [4] (setting [8]) it was 49.2%. For the same molecule, the differential viability (reversal) in assay [4] (H69AR cells + 2 uM doxorubicin) is -4.05% (inactive). The inhibition is -2.13% (inactive) in assay [5] and -0.36% (inactive) in assay [6].
